Holding throughout (format): functional
The subject of one experiment is Aspergillus fumigatus. Put plainly: Antifungal activity against Aspergillus fumigatus by micro-broth dilution method. The essentials: (§1)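 MIC80 by broth microdilution in 96-well format following NCCLS. Compounds were dissolved in DMSO, serially diluted in growth medium, inoculated and incubated at 35 °C. The endpoint was the first well with about 80% growth reduction versus the drug-free well. Values are means of three replicate tests.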
On the technique in general: In broth dilution the organism is exposed to a series of concentrations in liquid medium.

A further experiment has as its system Kluyveromyces marxianus. Put plainly: Antifungal activity against Candida kefyr by micro-broth dilution method. A digest of the protocol: as §1
A further experiment concerns Candida parapsilosis. Put plainly: Antifungal activity against Candida parapsilosis by micro-broth dilution method. As to conditions: Lodderomyces parapsilosis. A digest of the protocol: as §1
For experiment [1], the system named is Candida albicans. Briefly: Antifungal activity against Candida albicans Y0109 after 24 hrs by micro-broth dilution method. As to conditions: Y0109, 24 h. The essentials:
(§2)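 Broth microdilution per NCCLS on Candida albicans. Compounds were dissolved in DMSO, serially diluted in growth medium, inoculated and incubated at 35 °C. Growth was read at 24 h, and MIC80 was taken as the first well with about 80% growth reduction relative to the drug-free control. Values are the mean of three replicates.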

For the next experiment, the system named is Trichophyton rubrum. Put plainly: Antifungal activity against Trichophyton rubrum by micro-broth dilution method. The essentials: as §1
Another experiment concerns Candida tropicalis. Briefly: Antifungal activity against Candida tropicalis by micro-broth dilution method. A digest of the protocol:
as §1

The test system of experiment [2] is Candida albicans. Put plainly: Antifungal activity against Candida albicans SC5314 after 24 hrs by micro-broth dilution method. As to conditions: SC5314, 24 h. The essentials:
as §2

For the next experiment, the system named is Cryptococcus neoformans. Put plainly: Antifungal activity against Cryptococcus neoformans after 72 hrs by micro-broth dilution method. The essentials: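 Cryptococcus neoformans tested by NCCLS micro-broth dilution. Compounds were dissolved in DMSO, serially diluted in medium, inoculated and incubated at 35 °C. MIC80 was read at 72 h as the first well showing approximately 80% growth reduction compared with the drug-free well. Values are the mean of three replicate tests.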

≈ marks a conversion by molar mass, not a printed value.

Experimental findings from ChEMBL document CHEMBL1250476, “Synthesis and antifungal evaluation of novel triazole derivatives as inhibitors of cytochrome P450 14alpha-demethylase” (2010) are described below.

Take `OC(CN(Cc1cn(C2CCCCC2)nn1)C1CC1)(Cn1cncn1)c1ccc(F)cc1F` (stereo unspecified): the minimum inhibitory concentration (MIC) in the experiment with Aspergillus fumigatus was 32 µg/mL (≈ 69.9 µM); in the experiment with Kluyveromyces marxianus, 0.25 µg/mL (≈ 0.546 µM); against Candida parapsilosis, 1 µg/mL (≈ 2.19 µM); in the experiment on Candida albicans [1], 0.0625 µg/mL (≈ 0.137 µM); against Trichophyton rubrum it was 2 µg/mL (≈ 4.37 µM); in the experiment on Candida tropicalis, 1 µg/mL (≈ 2.19 µM). The MIC in the experiment on Candida albicans [2] was determined as 4 µg/mL (≈ 8.74 µM); against Cryptococcus neoformans it was 2 µg/mL (≈ 4.37 µM).

Regarding `C[C@@H]1[C@H](O)[C@@H](C)/C=C/C=C/C=C/C=C/C=C/C=C/C=C/[C@H](O[C@@H]2O[C@H](C)[C@@H](O)[C@H](N)[C@@H]2O)C[C@@H]2O[C@](O)(C[C@@H](O)C[C@@H](O)[C@H](O)CC[C@@H](O)C[C@@H](O)CC(=O)O[C@H]1C)C[C@H](O)[C@H]2C(=O)O` [AMPHOTERICIN B], the minimum inhibitory concentration (MIC) is 32 µg/mL (≈ 34.6 µM) in the experiment on Aspergillus fumigatus; 0.25 µg/mL (≈ 0.271 µM) against Kluyveromyces marxianus; 0.125 µg/mL (≈ 0.135 µM) with Candida parapsilosis; 4 µg/mL (≈ 4.33 µM) with Candida albicans [1]; 1 µg/mL (≈ 1.08 µM) against Trichophyton rubrum; 0.25 µg/mL (≈ 0.271 µM) in the experiment with Candida tropicalis. Besides, the MIC against Candida albicans [2] came out at 8 µg/mL (≈ 8.66 µM); against Cryptococcus neoformans, 4 µg/mL (≈ 4.33 µM).

On to `OC(Cn1cncn1)(Cn1cncn1)c1ccc(F)cc1F` [FLUCONAZOLE], for which the MIC in the experiment with Aspergillus fumigatus is over 64 µg/mL; against Kluyveromyces marxianus it was 1 µg/mL (≈ 3.27 µM); in the experiment with Candida parapsilosis, 2 µg/mL (≈ 6.53 µM); with Candida albicans [1] it was 0.5 µg/mL (≈ 1.63 µM); against Trichophyton rubrum it was under 0.125 µg/mL; against Candida tropicalis, under 0.125 µg/mL. The MIC in the experiment with Candida albicans [2] stood at 0.5 µg/mL (≈ 1.63 µM); with Cryptococcus neoformans, 8 µg/mL (≈ 26.1 µM).

As to `CCC(C)n1ncn(-c2ccc(N3CCN(c4ccc(OCC5COC(Cn6cncn6)(c6ccc(Cl)cc6Cl)O5)cc4)CC3)cc2)c1=O` (stereo unspecified) [ITRACONAZOLE], the minimum inhibitory concentration (MIC) with Aspergillus fumigatus is 2 µg/mL (≈ 2.83 µM); against Kluyveromyces marxianus it was 0.0625 µg/mL (≈ 0.0886 µM); against Candida parapsilosis, 0.0625 µg/mL (≈ 0.0886 µM); against Candida albicans [1] it was 0.0625 µg/mL (≈ 0.0886 µM); in the experiment on Trichophyton rubrum, 0.0625 µg/mL (≈ 0.0886 µM); against Candida tropicalis, under 0.0625 µg/mL. For the same molecule, the results for the MIC against Candida albicans [2] and against Cryptococcus neoformans were under 0.0625 µg/mL and 0.125 µg/mL (≈ 0.177 µM), respectively.

For the molecule `CC(=O)N1CCN(c2ccc(OCC3COC(Cn4ccnc4)(c4ccc(Cl)cc4Cl)O3)cc2)CC1` (stereo unspecified) [KETOCONAZOLE], the minimum inhibitory concentration (MIC) in the experiment on Aspergillus fumigatus was 0.125 µg/mL (≈ 0.235 µM); in the experiment with Kluyveromyces marxianus, 0.0625 µg/mL (≈ 0.118 µM); in the experiment with Candida parapsilosis it was under 0.125 µg/mL; against Candida albicans [1], under 0.125 µg/mL; against Trichophyton rubrum it was under 0.125 µg/mL; in the experiment with Candida tropicalis, under 0.125 µg/mL. For the same molecule, the minimum inhibitory concentration (MIC) in the experiment on Candida albicans [2] is under 0.125 µg/mL; against Cryptococcus neoformans, 0.5 µg/mL (≈ 0.941 µM).

Regarding `CN(C/C=C/C#CC(C)(C)C)Cc1cccc2ccccc12` [TERBINAFINE], the MIC in the experiment on Aspergillus fumigatus was 0.25 µg/mL (≈ 0.858 µM); against Kluyveromyces marxianus it was 0.0625 µg/mL (≈ 0.214 µM); in the experiment on Candida parapsilosis, under 0.125 µg/mL; against Candida albicans [1], 2 µg/mL (≈ 6.86 µM); in the experiment on Trichophyton rubrum, under 0.125 µg/mL; in the experiment on Candida tropicalis it was under 0.125 µg/mL. The figures for the minimum inhibitory concentration (MIC) with Candida albicans [2] and in the experiment with Cryptococcus neoformans were 16 µg/mL (≈ 54.9 µM) and 8 µg/mL (≈ 27.5 µM), respectively.

For `C[C@@H](c1ncncc1F)[C@](O)(Cn1cncn1)c1ccc(F)cc1F` [VORICONAZOLE], the MIC was under 0.125 µg/mL in the experiment on Aspergillus fumigatus; 0.0039 µg/mL (≈ 0.0112 µM) against Kluyveromyces marxianus; under 0.125 µg/mL against Candida parapsilosis; under 0.125 µg/mL in the experiment on Candida albicans [1]; 0.25 µg/mL (≈ 0.716 µM) against Trichophyton rubrum; under 0.125 µg/mL against Candida tropicalis. The MIC is 32 µg/mL (≈ 91.6 µM) with Candida albicans [2] and under 0.125 µg/mL against Cryptococcus neoformans.

By MIC is commonly meant the least concentration at which growth counts as inhibited. Higher therefore signals a need for much substance.
